Activity calls are given as the source filed them. No cut-off for these calls is given here.
Tested on: not listed separately
Assay: (§1) Inhibition of Influenza A virus A/WSN/33(H1N1) RNA polymerase expressed in HEK-293T cells after 24 hrs by dual luciferase reporter gene assay
Type: cell-based, HEK293T
Conditions: not given
Procedure, shortened: (§2)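 HEK293T cells transfected with pCAGGS plasmids for PB2, PB1, PA and NP, plus a pol-driven firefly luciferase reporter and SV40-Renilla, with or without compound at the indicated concentrations. vRNA transcription read as firefly and Renilla luciferase at 24 h post-transfection.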

Compound CC(C)(C)OC(=O)N1CCN(c2ccc3cccc(OCC(=O)NCc4ccccc4)c3n2)CC1 has an IC50 of 1.93 µM.

Tested on: HEK293T
Assay: as §1
Type: cell-based
Conditions: not given
Procedure, shortened: as §2

With CC(C)(C)OC(=O)N1CCN(c2ccc3cccc(OCC(=O)NCc4ccccc4)c3n2)CC1 the inhibition was “Dose-dependent effect”.

Tested on: not listed separately
Assay: Cytotoxicity against human HEp-2 cells assessed as reduction in cell viability after 48 hrs by MTS assay
Type: cell-based
Conditions: not given

In order of rising CC50 at 48 h:
1. CC(C)(C)OC(=O)N[C@H]1CCN(c2ccc3cccc(OCC(=O)NCc4ccccc4)c3n2)C1  43.8 µM
2. CC(C)(C)OC(=O)N[C@@H]1CCN(c2ccc3cccc(OCC(=O)NCc4ccccc4)c3n2)C1  58.6 µM
3. COc1cccc(CNC(=O)COc2cccc3ccc(N4CCCC4)nc23)c1  74.3 µM
4. c1cc(OCCCCCN2CCOCC2)c2nc(N3CCCC3)ccc2c1  173 µM
5. O=C(COc1cccc2ccc(N3CCCC3)nc12)NCc1ccco1  249 µM
6. O=C(COc1cccc2ccc(N3CCCC3)nc12)Nc1ccccc1  304 µM
7. O=C(COc1cccc2ccc(N3CCCC3)nc12)NCc1ccccc1Br  312 µM
8. O=C(COc1cccc2ccc(N3CCCC3)nc12)NCc1cccc(F)c1  444 µM
9. O=C(COc1cccc2ccc(Cl)nc12)NCc1ccccc1  528 µM
10. O=C(COc1cccc2ccc(N3CCCC3)nc12)NCc1ccccc1  540 µM
11. CCOC(=O)COc1cccc2ccc(N3CCCC3)nc12  826 µM
12. CS(=O)(=O)c1ccc(CNC(=O)COc2cccc3ccc(N4CCCC4)nc23)cc1  1360 µM
13. CC(C)(C)OC(=O)N1CCN(c2ccc3cccc(OCC(=O)NCc4ccccc4)c3n2)CC1  1370 µM
14. O=C(COc1cccc2ccc(N3CCCCC3)nc12)NCc1ccccc1  1740 µM
15. NC(=O)c1ncn([C@@H]2O[C@H](CO)[C@@H](O)[C@H]2O)n1 [RIBAVIRIN]  3040 µM

Tested on: Influenza A virus
Assay: Antiviral activity against Influenza A virus A/WSN/33(H1N1) infected in human HEK-293T cells assessed as inhibition of viral replication at 10 uM after 48 hrs by CCK-8 assay relative to control
Type: functional, A/WSN/1933(H1N1)
Parameters: scale not given: the % may be the effect or the level left
Conditions: not given

In the case of CC(C)(C)OC(=O)N[C@@H]1CCN(c2ccc3cccc(OCC(=O)NCc4ccccc4)c3n2)C1, the Activity is reported as over 70%.
CC(C)(C)OC(=O)N[C@H]1CCN(c2ccc3cccc(OCC(=O)NCc4ccccc4)c3n2)C1 gave an Activity of over 70%.
CC(C)(C)OC(=O)N1CCN(c2ccc3cccc(OCC(=O)NCc4ccccc4)c3n2)CC1 gave an Activity of over 70%.

Tested on: not listed separately
Assay: Selectivity index, ratio of CC50 for cytotoxicity against human HEK-293T cells to IC50 for antiviral activity against Influenza A virus A/WSN/33(H1N1) […] cells
Type: toxicity, cell-based
Conditions: read-out: Ratio CC50/IC50

c1cc(OCCCCCN2CCOCC2)c2nc(N3CCCC3)ccc2c1 and O=C(COc1cccc2ccc(N3CCCC3)nc12)NCc1ccccc1 cannot be ordered by selectivity ratio: over 3.08 for the first, over 7.5 for the second.

NC(=O)c1ncn([C@@H]2O[C@H](CO)[C@@H](O)[C@H]2O)n1 [RIBAVIRIN] and CC(C)(C)OC(=O)N[C@@H]1CCN(c2ccc3cccc(OCC(=O)NCc4ccccc4)c3n2)C1 cannot be ordered by selectivity ratio: over 6.51 for the first, 9.99 for the second.

Going from CC(C)(C)OC(=O)N[C@H]1CCN(c2ccc3cccc(OCC(=O)NCc4ccccc4)c3n2)C1 to CC(C)(C)OC(=O)N1CCN(c2ccc3cccc(OCC(=O)NCc4ccccc4)c3n2)CC1, the selectivity ratio rises from 11.3 to over 53.5.

Tested on: Influenza A virus
Assay: Antiviral activity against Influenza A virus A/WSN/33(H1N1) infected in human HEK-293T cells assessed as inhibition of viral replication after 48 hrs by CCK-8 assay
Type: functional, organism-based
Conditions: A/WSN/1933(H1N1)

In order of falling IC50:
1. c1cc(OCCCCCN2CCOCC2)c2nc(N3CCCC3)ccc2c1  32.4 µM
2. O=C(COc1cccc2ccc(N3CCCC3)nc12)NCc1ccccc1  13.3 µM
3. CC(C)(C)OC(=O)N[C@H]1CCN(c2ccc3cccc(OCC(=O)NCc4ccccc4)c3n2)C1  5.11 µM
4. CC(C)(C)OC(=O)N[C@@H]1CCN(c2ccc3cccc(OCC(=O)NCc4ccccc4)c3n2)C1  4.99 µM
5. CC(C)(C)OC(=O)N1CCN(c2ccc3cccc(OCC(=O)NCc4ccccc4)c3n2)CC1  1.87 µM

Tested on: HEK-293T
Assay: Cytotoxicity against human HEK-293T cells assessed as reduction in cell viability after 48 hrs by CCK-8 assay
Type: cell-based
Conditions: not given
Procedure, shortened: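 Cytotoxicity in 293T cells in 96-well plates incubated with compounds at six concentrations (top 200) for 48 h. CCK-8 solution added and OD read at 450 nm. DMSO-only cells served as control.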

c1cc(OCCCCCN2CCOCC2)c2nc(N3CCCC3)ccc2c1 and O=C(COc1cccc2ccc(N3CCCC3)nc12)NCc1ccccc1 cannot be ordered by IC50: over 100 µM for the first, over 100 µM for the second.

First: NC(=O)c1ncn([C@@H]2O[C@H](CO)[C@@H](O)[C@H]2O)n1 [RIBAVIRIN]
Second: CC(C)(C)OC(=O)N[C@@H]1CCN(c2ccc3cccc(OCC(=O)NCc4ccccc4)c3n2)C1
The IC50 of the first is higher: over 100 µM for the first, 49.9 µM for the second. The second is the more potent here.

First: CC(C)(C)OC(=O)N[C@H]1CCN(c2ccc3cccc(OCC(=O)NCc4ccccc4)c3n2)C1
Second: CC(C)(C)OC(=O)N1CCN(c2ccc3cccc(OCC(=O)NCc4ccccc4)c3n2)CC1
The IC50 of the first is lower: 58 µM for the first, over 100 µM for the second. The first is the more potent here.

Tested on: not listed separately
Assay: Selectivity index, ratio of CC50 for cytotoxicity against human HEp-2 cells to IC50 for antiviral activity against RSV Long expressing mGFP infected in HEp-2 cells
Type: toxicity, cell-based
Conditions: read-out: Ratio CC50/IC50

In order of falling selectivity ratio:
1. NC(=O)c1ncn([C@@H]2O[C@H](CO)[C@@H](O)[C@H]2O)n1 [RIBAVIRIN]  175
2. CC(C)(C)OC(=O)N1CCN(c2ccc3cccc(OCC(=O)NCc4ccccc4)c3n2)CC1  80.9
3. O=C(COc1cccc2ccc(N3CCCCC3)nc12)NCc1ccccc1  66.7
4. CCOC(=O)COc1cccc2ccc(N3CCCC3)nc12  50.3
5. O=C(COc1cccc2ccc(Cl)nc12)NCc1ccccc1  25.6
6. O=C(COc1cccc2ccc(N3CCCC3)nc12)Nc1ccccc1  18.4
7. O=C(COc1cccc2ccc(N3CCCC3)nc12)NCc1ccco1  10.9
8. COc1cccc(CNC(=O)COc2cccc3ccc(N4CCCC4)nc23)c1  10.7
9. O=C(COc1cccc2ccc(N3CCCC3)nc12)NCc1ccccc1  9.68
10. CC(C)(C)OC(=O)N[C@H]1CCN(c2ccc3cccc(OCC(=O)NCc4ccccc4)c3n2)C1  9.59
11. CS(=O)(=O)c1ccc(CNC(=O)COc2cccc3ccc(N4CCCC4)nc23)cc1  6.14
12. c1cc(OCCCCCN2CCOCC2)c2nc(N3CCCC3)ccc2c1  5.52
13. O=C(COc1cccc2ccc(N3CCCC3)nc12)NCc1ccccc1Br  1.71
14. CC(C)(C)OC(=O)N[C@@H]1CCN(c2ccc3cccc(OCC(=O)NCc4ccccc4)c3n2)C1  1.66
15. O=C(COc1cccc2ccc(N3CCCC3)nc12)NCc1cccc(F)c1  0.15

Tested on: Respiratory syncytial virus
Assay: Potency index, ratio of ribavirin IC50 to test compound IC50 for antiviral activity against RSV Long expressing mGFP infected in HEp-2 cells
Type: functional
Conditions: not given

In order of falling “Ratio IC50” value:
1. COc1cccc(CNC(=O)COc2cccc3ccc(N4CCCC4)nc23)c1  2.5
2. CC(C)(C)OC(=O)N[C@H]1CCN(c2ccc3cccc(OCC(=O)NCc4ccccc4)c3n2)C1  2.5

Tested on: Respiratory syncytial virus
Assay: Antiviral activity against RSV Long expressing mGFP infected in HEp-2 cells assessed as reduction in viral replication after 48 hrs by MTS assay
Type: functional, organism-based
Conditions: human respiratory syncytial virus, HEp-2, 48 h
Procedure, shortened: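 HEp-2 cells plated in 96-well plates; after 24 h, virus alone or virus plus compound added; 48 h incubation. MTS (2 mg/ml) added for 3 h at 37 °C, 5% CO2; absorbance read at 490 nm. Controls were mock-treated cells (uninfected, or infected without compound), with cell activity set as 100%.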

In order of falling IC50:
1. O=C(COc1cccc2ccc(N3CCCC3)nc12)NCc1cccc(F)c1  2920 µM
2. CS(=O)(=O)c1ccc(CNC(=O)COc2cccc3ccc(N4CCCC4)nc23)cc1  221 µM
3. O=C(COc1cccc2ccc(N3CCCC3)nc12)NCc1ccccc1Br  182 µM
4. O=C(COc1cccc2ccc(N3CCCC3)nc12)NCc1ccccc1  55.8 µM
5. CC(C)(C)OC(=O)N[C@@H]1CCN(c2ccc3cccc(OCC(=O)NCc4ccccc4)c3n2)C1  35.3 µM
6. c1cc(OCCCCCN2CCOCC2)c2nc(N3CCCC3)ccc2c1  31.3 µM
7. O=C(COc1cccc2ccc(N3CCCCC3)nc12)NCc1ccccc1  26.1 µM
8. O=C(COc1cccc2ccc(N3CCCC3)nc12)NCc1ccco1  22.9 µM
9. O=C(COc1cccc2ccc(Cl)nc12)NCc1ccccc1  20.7 µM
10. NC(=O)c1ncn([C@@H]2O[C@H](CO)[C@@H](O)[C@H]2O)n1 [RIBAVIRIN]  17.3 µM
11. CC(C)(C)OC(=O)N1CCN(c2ccc3cccc(OCC(=O)NCc4ccccc4)c3n2)CC1  16.9 µM
12. O=C(COc1cccc2ccc(N3CCCC3)nc12)Nc1ccccc1  16.5 µM
13. CCOC(=O)COc1cccc2ccc(N3CCCC3)nc12  16.4 µM
14. COc1cccc(CNC(=O)COc2cccc3ccc(N4CCCC4)nc23)c1  6.93 µM
15. CC(C)(C)OC(=O)N[C@H]1CCN(c2ccc3cccc(OCC(=O)NCc4ccccc4)c3n2)C1  4.57 µM

Tested on: Influenza A virus
Assay: Potency index, ratio of ribavirin IC50 to test compound IC50 for antiviral activity against Influenza A virus A/WSN/33(H1N1) infected in human HEK-293T cells
Type: functional, A/WSN/1933(H1N1)
Conditions: not given

For CC(C)(C)OC(=O)N1CCN(c2ccc3cccc(OCC(=O)NCc4ccccc4)c3n2)CC1, the “Ratio IC50” value was 8.2.

Tested on: Influenza A virus
Assay: Antiviral activity against Influenza A virus A/WSN/33(H1N1) infected in human A549 cells assessed as inhibition of viral replication at 10 uM after 2 to 6 hrs
Type: functional, organism-based
Conditions: A/WSN/1933(H1N1), time 2-6 hrs

With CC(C)(C)OC(=O)N1CCN(c2ccc3cccc(OCC(=O)NCc4ccccc4)c3n2)CC1 the Activity was “Active”.

Source: ChEMBL document CHEMBL4732200, “Synthesis and antiviral activity of a series of novel quinoline derivatives as anti-RSV or anti-IAV agents” (Eur J Med Chem, 2021)
